We go through 19 compounds from publication PMC7340117 (SLAS discovery : advancing life sciences R & D, 2019).

One data set concerns the target T1, malate dehydrogenase (Sus scrofa, UniProt P00346).
T1 sequence (P00346 25-338): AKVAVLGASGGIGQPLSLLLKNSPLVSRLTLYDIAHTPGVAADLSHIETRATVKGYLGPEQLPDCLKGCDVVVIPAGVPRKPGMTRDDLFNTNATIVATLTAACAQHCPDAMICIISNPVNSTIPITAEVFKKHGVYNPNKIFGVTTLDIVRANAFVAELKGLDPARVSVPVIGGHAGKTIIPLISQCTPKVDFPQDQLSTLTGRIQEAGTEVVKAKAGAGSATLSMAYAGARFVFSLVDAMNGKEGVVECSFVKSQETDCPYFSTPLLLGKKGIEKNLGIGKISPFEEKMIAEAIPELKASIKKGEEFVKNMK
Kind of data set: MDH assay without malate. The format is biochemical, pig. The conditions noted are these: no malate added.

For data set [1], the target named is T2, human fumarate hydratase (Homo sapiens, UniProt P07954).
T2 sequence (P07954 45-510): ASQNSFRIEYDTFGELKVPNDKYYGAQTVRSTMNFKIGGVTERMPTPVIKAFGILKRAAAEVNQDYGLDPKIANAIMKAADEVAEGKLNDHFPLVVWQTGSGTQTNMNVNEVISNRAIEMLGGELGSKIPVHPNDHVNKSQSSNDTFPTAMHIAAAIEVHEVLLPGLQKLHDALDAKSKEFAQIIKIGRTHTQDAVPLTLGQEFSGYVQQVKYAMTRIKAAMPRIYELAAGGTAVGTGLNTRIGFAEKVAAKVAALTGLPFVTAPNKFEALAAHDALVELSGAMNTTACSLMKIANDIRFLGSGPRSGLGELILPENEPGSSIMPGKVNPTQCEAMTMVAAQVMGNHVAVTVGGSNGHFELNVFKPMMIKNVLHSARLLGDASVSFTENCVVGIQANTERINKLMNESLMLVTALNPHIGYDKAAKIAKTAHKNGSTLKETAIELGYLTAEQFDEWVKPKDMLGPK
Nature of the data set: FH assay without fumarate. The class given is biochemical. The conditions noted are these: no fumarate added.

Data set [2] can be described thus: parallel artificial membrane permeability assay. The class given is in vitro ADME.
A short description of data set [3]: aqueous kinetic solubility assay. The class given is physicochemical. The conditions noted are these: aqueous medium, kinetic from dmso stock.
In data set [4] the target is T2, human fumarate hydratase. Kind of data set: microscale thermophoresis. The class given is binding. The essentials:
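Recombinant C-terminally His-tagged human FH (200 nM) was labelled with RED-tris-NTA dye (100 nM) in PBS-T pH 7.4, mixed 1:1 for 30 min at RT, and spun 15,000 x g. Compound: 16-point 1:2 DMSO series from 10 mM, diluted 20-fold in PBS-T, mixed 1:1 with protein (50 nM FH), 2–3 min RT. Settings: LED 40%, MST 40%/60%, laser 30 s on. Kd taken from cold/hot regions.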

In data set [5] the target is T2, human fumarate hydratase. Nature of the data set: fluorescence-based FH assay coupled to MDH/diaphorase/resazurin. The class given is biochemical. The conditions noted are these: for Emax: read-out: Efficacy; for activity in FH assay (in words): human FH assay with fumarate.
Data set [6] can be described thus: rat microsomal stability assay. The format is in vitro ADME. The conditions noted are these: liver microsomes.
The next data set is described as follows: Amplex red REDOX assay. An outline of the steps:
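Test compound (20 nL) was pinned into HBSS (1.26 mM CaCl2, 0.49 mM MgCl2, 1 g/L D-glucose), and background fluorescence was read (ex/em 525/598 nm). An equal volume of 2X Amplex Red mix (100 µM Amplex Red, 200 µM DTT, 2 U/mL HRP in HBSS) was added. After 15 min at room temperature the plate was re-read; ΔRFU = 15 min − 0 min. DMSO was the negative control; walrycin B and […] were positive controls.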

Data set [7] addresses T3, L-malate dehydrogenase from pig heart (Sus scrofa, UniProt P00346).
T3 sequence (P00346 25-338): T1 sequence (P00346 25-338)
Kind of data set: malate dehydrogenase. The format is biochemical. The conditions noted are these: read-out: Km value for MDH enzyme; 10 IU/ml MDH, 5 min, room temperature.

Molecules are shown by their SMILES. In brackets after ≈: the same amount, converted by molar mass. Where two headings read alike, the source gives them in different places.

Turning to `O=C(O)C(O)C(O)C(=O)O` (centres unmarked) [tartrate], at malate dehydrogenase, the “signal in MDH assay in the absence of malate (in words)” value was “can drive both enzymes”. On human fumarate hydratase [1], the “signal in FH assay in the absence of fumarate (in words)” value was “can drive both enzymes”.

As to `Cn1c(=O)c2c(-c3ccc(Cl)cc3)n(CCc3ccccc3)cc2n(C)c1=O` [NCGC00102736, 5-(4-chlorophenyl)-1,3-dimethyl-6-phenethyl-1,6-dihydro-2H-pyrrolo[3,4-d]pyrimidine-2,4(3H)-dione], in [2], the “PAMPA permeability pH 5” value is listed as 762.26 1×10–6 cm/s, the “PAMPA Permeability pH 7.4” value is 1,224.00 1×10–6 cm/s and the “PAMPA permeability at pH 7.4 (in words)” value was “high permeability”. The solubility in data set [3] was determined as 2.15 µg/mL (≈ 5.46 µM). The same compound showed a Kd at human fumarate hydratase [4] of 18.3 µM. Besides, at human fumarate hydratase [5], the activity was half-maximal at 8.89 µM (AC50) and the Emax came out at 79.4%. The compound further yielded a half-life in [6] of 1.11 min.

As for `O=C([O-])C(O)C(O)C(=O)[O-].[K+].[Na+]` (centres unmarked) [Potassium sodium tartrate, reference compound], on human fumarate hydratase [5], the “activity in FH assay (in words)” value was “increased activity”.

`Cn1c(=O)c2c(-c3ccccc3Br)n(Cc3ccccc3)cc2n(C)c1=O` [NCGC00117701, 6-benzyl-5-(2-bromophenyl)-1,3-dimethyl-1,6-dihydro-2H-pyrrolo[3,4-d]pyrimidine-2,4(3H)-dione]: on human fumarate hydratase [5], the activity was half-maximal at 28.1 µM (AC50) and the Emax turned out to be 78.1%.

Take `O=C1C(Cl)=C(Cl)C(=O)C(Cl)=C1Cl` [Chloranil]: the “redox activity in amplex red assay (in words)” value in the data set “Amplex red REDOX assay” is “strong REDOX activity”.

As for `CCCCCn1cc2c(c1-c1ccc(Br)cc1)c(=O)n(C)c(=O)n2C` [NCGC00117671, 5-(4-bromophenyl)-1,3-dimethyl-6-pentyl-1,6-dihydro-2H-pyrrolo[3,4-d]pyrimidine-2,4(3H)-dione], in data set [2], the “PAMPA permeability pH 5” value is 945.87 1×10–6 cm/s and the “PAMPA Permeability pH 7.4” value is “Not conclusive”. The solubility in data set [3] was under 1 µg/mL. Moreover, at human fumarate hydratase [5], the AC50 was determined as 7.93 µM and the Emax came out at 60.1%. The compound also displayed a half-life in [6] of 6.39 min.

For `O=C(O)CC(O)C(=O)O` (centres unmarked) [malate], in data set [7], the Km amounted to 225 ± 30 µM.

As for `CCCCCn1cc2c(c1-c1ccccc1Br)c(=O)n(C)c(=O)n2C` [NCGC00117699, 5-(2-bromophenyl)-1,3-dimethyl-6-pentyl-1,6-dihydro-2H-pyrrolo[3,4-d]pyrimidine-2,4(3H)-dione], at human fumarate hydratase [5], the AC50 came out at 31.5 µM and the Emax was found to be 49.7%.

In the case of `CCCCCn1cc2c(c1-c1ccc(Cl)cc1)c(=O)n(C)c(=O)n2C` [NCGC00115666, 5-(4-chlorophenyl)-1,3-dimethyl-6-pentyl-1,6-dihydro-2H-pyrrolo[3,4-d]pyrimidine-2,4(3H)-dione], on human fumarate hydratase [5], the AC50 worked out at 5.61 µM and the Emax is 35%.

Regarding `CCCCn1cc2c(c1-c1ccc(Br)cc1)c(=O)n(C)c(=O)n2C` [NCGC00117675, 5-(4-bromophenyl)-6-butyl-1,3-dimethyl-1,6-dihydro-2H-pyrrolo[3,4-d]pyrimidine-2,4(3H)-dione], in data set [2], the “PAMPA permeability pH 5” value was 1,194 1×10–6 cm/s, the “PAMPA Permeability pH 7.4” value is 1,507 1×10–6 cm/s and the “PAMPA permeability at pH 7.4 (in words)” value is recorded as “high permeability”. In [3], this compound displayed a solubility of under 1 µg/mL. For the same compound, the dissociation constant Kd at human fumarate hydratase [4] is 23.3 µM. At human fumarate hydratase [5], half-maximal activity (AC50) was put at 9.98 µM and the Emax was 79%. The compound further came in with a half-life in data set [6] of 7.68 min.

With `Cn1c(=O)c2c(-c3ccccc3Br)n(CCc3ccccc3)cc2n(C)c1=O` [NCGC00117727, 5-(2-bromophenyl)-1,3-dimethyl-6-phenethyl-1,6-dihydro-2H-pyrrolo[3,4-d]pyrimidine-2,4(3H)-dione], at human fumarate hydratase [5], the AC50 stood at 25.1 µM and the Emax was 70%.

On to `Cn1c(=O)c2c(-c3ccccc3Cl)n(Cc3ccc(Cl)cc3)cc2n(C)c1=O` [NCGC00115668, 6-(4-chlorobenzyl)-5-(2-chlorophenyl)-1,3-dimethyl-1,6-dihydro-2H-pyrrolo[3,4-d]pyrimidine-2,4(3H)-dione], for which, at human fumarate hydratase [5], the AC50 was 15.8 µM and the Emax was determined as 45.5%.

On to `COc1ccc(CCn2cc3c(c2-c2ccc(Br)cc2)c(=O)n(C)c(=O)n3C)cc1OC` [NCGC00117695, 5-(4-bromophenyl)-6-(3,4-dimethoxyphenethyl)-1,3-dimethyl-1,6-dihydro-2H-pyrrolo[3,4-d]pyrimidine-2,4(3H)-dione], for which, on human fumarate hydratase [5], the activity was half-maximal at 31.5 µM (AC50) and the Emax turned out to be 79.5%.

On to `O=C(O)/C=C/C(=O)O` [fumarate, reference compound], for which the Km on human fumarate hydratase [5] (read-out: Km value for FH enzyme, 10 nM FH, 15 min, room temperature) came to 41 ± 1.1 µM.

Take `Cn1c(=O)c2c(-c3ccc(Br)cc3)n(CCc3ccccc3)cc2n(C)c1=O` [NCGC00117693, 5-(4-bromophenyl)-1,3-dimethyl-6-phenethyl-1,6-dihydro-2H-pyrrolo[3,4-d]pyrimidine-2,4(3H)-dione]: in data set [2], the “PAMPA permeability pH 5” value is reported as 590 1×10–6 cm/s and the “PAMPA Permeability pH 7.4” value was “Not conclusive”. Further, the solubility in data set [3] was found to be 14.7 µg/mL (≈ 33.5 µM). On human fumarate hydratase [5], the AC50 was 7.06 µM and the Emax was 63.7%. This compound registered a half-life in [6] of 1.23 min.

With `Cn1c(=O)c2c(-c3ccccc3)n(CCCO)cc2n(C)c1=O` [NCGC00141286], the “activity in FH assay (in words)” value on human fumarate hydratase [5] is “inactive”.

For the compound `Cn1nc(-c2ccc(C(F)(F)F)cc2)nc2c(=O)n(C)c(=O)nc1-2` [Walrycin B], the “redox activity in amplex red assay (in words)” value is recorded as “weak” in the data set “Amplex red REDOX assay” and “weak REDOX activity” in the data set “Amplex red REDOX assay” (listed as walrycin B).

For `Cn1c(=O)c2c(-c3ccc(Cl)cc3)n(Cc3ccc(Cl)cc3)cc2n(C)c1=O` [NCGC00115664, 6-(4-chlorobenzyl)-5-(4-chlorophenyl)-1,3-dimethyl-1,6-dihydro-2H-pyrrolo[3,4-d]pyrimidine-2,4(3H)-dione], on human fumarate hydratase [5], the half-maximal activity concentration (AC50) stood at 17.7 µM and the Emax turned out to be 52%.

Regarding `CCCCn1cc2c(c1-c1ccc(Cl)cc1)c(=O)n(C)c(=O)n2C` [NCGC00115662, 6-butyl-5-(4-chlorophenyl)-1,3-dimethyl-1,6-dihydro-2H-pyrrolo[3,4-d]pyrimidine-2,4(3H)-dione], at human fumarate hydratase [5], the activity was half-maximal at 25.1 µM (AC50) and the Emax came out at 60.5%.
